Assay results collected from several papers.
Compare with care: the assays were run in different laboratories.

| SMILES | test system | setting | endpoint | result |
| --- | --- | --- | --- | --- |
| CC(C)Oc1c(NC(=O)c2ccc(NC(=O)[C@H](CC(N)=O)NC(=O)c3ccc(NC(=O)c4ccc(C#N)cc4)cc3)cc2)ccc(C(=O)Nc2ccc(C(=O)O)cc2)c1O | male CD-1 mouse, plasma | subcutaneous, 5 mg/kg, single dose | AUC | 517 ng·h/mL |
| CC(C)(C)c1ccc(O)c(CN(Cc2cc(C(C)(C)C)ccc2O)C2CCC(NC(N)=O)CC2)c1 (centres unmarked) | male C57BL/6 mouse, plasma | oral, 10 mg/kg, single dose | AUC(0-inf) | 6620 ng·h/mL |
| CNC(=O)[C@H](Cc1c[nH]cn1)NC(=O)CN(CCCc1ccccc1)CC(=O)OC | male C57BL/6 mouse, plasma | intraperitoneal, 30 mg/kg | AUC | 1000 ng·h/mL |
| CC(C)(O)c1cn(-c2ccc(-c3ccc(CO)c(S(C)(=O)=O)c3)cc2)c(Cc2ccccc2Cl)n1 | male C57BL/6 mouse, serum | oral, 10 mg/kg | AUC | 13 µM·h |
| Cc1nc(-c2cnc(NC(C)C)n(C)c2=O)ccc1Oc1ccnc(-c2cnn(C)c2)c1 | female mouse, plasma | oral, 30 mg/kg, single dose | AUC(0-t) | 179000 ng·h/mL |
| NC[C@@H]1O[C@H](O[C@H]2[C@@H](O)[C@H](O[C@@H]3[C@@H](O)[C@H](N)C[C@H](N)[C@H]3O[C@H]3O[C@H](CO)[C@@H](O)[C@H](O)[C@H]3N)O[C@@H]2CO)[C@H](N)[C@@H](O)[C@@H]1O | male BALB/c mouse, plasma | intravenous, 15 mg/kg | AUC | 30600 ng·h/mL |
| COC(=O)CN(CCCc1ccccc1)CC(=O)N[C@@H](Cc1c[nH]cn1)c1nc(C)no1 | male C57BL/6 mouse, plasma | intraperitoneal, 30 mg/kg | AUC | 200 ng·h/mL |
| CC[C@H](C)[C@@H]1NC(=O)[C@@](C)(NC(=O)[C@H](CCCNC(=N)N)NC(=O)[C@H](CC(C)C)NC(=O)[C@@H](NC(=O)[C@H](CCC(N)=O)NC(=O)[C@H](CC(C)C)NC(C)=O)[C@@H](C)O)CCCC=CCCC[C@@](C)(C(=O)N[C@@H](CC(C)C)C(=O)N[C@@H](Cc2ccc3ccccc3c2)C(N)=O)NC(=O)[C@H](CCCNC(=N)N)NC(=O)[C@H](CCC(N)=O)NC1=O | male BALB/c mouse, plasma | intravenous, 5 mg/kg | AUC | 76 µM·h |
| CC(C)(O)c1cn(-c2ccc(-c3cc(F)c(CO)c(S(C)(=O)=O)c3)cc2F)c(C(C)(C)c2c(Cl)cccc2Cl)n1 | male C57BL/6 mouse, serum | oral, 10 mg/kg | AUC | 7.4 µM·h |
| CCN1CCN(Cc2cc(NC(=O)c3ccc(C)c(-c4ccc5nc(NC(=O)C6CC6)cn5n4)c3)cc(C(F)(F)F)c2)CC1 | Swiss mouse, plasma | intraperitoneal, 3 mg/kg | AUC | 1070 ng·h/mL |
| OC[C@H]1O[C@@H](c2ccc(Cl)c(Cc3ccc(O[C@H]4CCOC4)cc3)c2)[C@H](O)[C@@H](O)[C@@H]1O | CD-1 mouse, plasma | intravenous, 5 mg/kg | AUC | 1450 ng·h/mL |
